B1: tRNA (parent)
chain: GUUCCGUUGGCGUAAUGGUAACGCGUCUCCCUCCUAAGGAGAAGACUGCGGGUUCGAGUCCCGUACGGAACG

This sample holds only a part of the variants without activity.

The variants in this series derive from B1. Description: yeast fitness relative to wild type (ratio to wild type); higher = fitter; tRNA-Arg(CCU), competitive growth, 37 C, YPD. In outline:
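Start and end populations of a pooled competition were compared by 100-nucleotide paired-end sequencing of gene amplicons. The Saccharomyces cerevisiae strains carried tRNA-Arg(CCU) gene variants at the native genomic locus, synthesised with a 3% per-site mutation rate at 69 sites, and competed in YPD at 37°C for 24 hours in six parallel replicates. Darwinian fitness relative to wild type was based on the change in genotype frequencies. Genotypes required ≥ 100 starting reads, and estimates < 0.5 were set to 0.5.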
For the variant GUUCCGUUGGCGUAAUGGUAACGCGUCUCCAUCCUACGGAGAAGAUUGCGGGUUCGAGUCCCGUACGGAACG [C31A A37C C46U], the yeast fitness was at most 0.5. The value for GUUCCGUUGGCGUAAUGGUAACGCGUCUCCAUCCUAAGGAGAAGACUGCGGGUUCGAGUCGCGUACGCAACG [C31A C61G G68C] was at most 0.5; that for GUUCCGUUGGCGUAAUGGUAACGCGUCUCCAUCCUAAGGAGAAGACUGCGGGUUAGAGUCCCGUACGGAACG [C31A C55A] was 0.666; that for GUUCCGUUGGCGUAAUGGUAACGCGUCUCCAUCCUAAGGAGAAGACUGCGGGUUUGAGUCCCGUACGGAACG [C31A C55U] was 0.863. Under GUUCCGUUGGCGUAAUGGUAACGCGUCUCCAUCCUAAGGCGAAGACAGCGGGUUCGAGUCCCGAACGGAACG [C31A A40C U47A U64A] stands at most 0.5. The value for GUUCCGUUGGCGUAAUGGUAACGCGUCUCCAUCCUAAGGAGAGGACUGCGGGUUCGAGUCCCGUACGAAACG [C31A A43G G68A] was 0.657. GUUCCGUUGGCGUAAUGGUAACGCGUCUCCAUCCUAAGGUGAAGACUGCGGGGUCCAGUCCGGUACGGAACG [C31A A40U U53G G56C C62G]: the yeast fitness is at most 0.5. Under GUUCCGUUGGCGUAAUGGUAACGCGUCUCCAUCAUACGGAGAAGACUGCGGGUUCGAGUCCCGUACGGAACG [C31A C34A A37C] stands 0.6. GUUCCGUUGGCGUAAUGGUAACGCGUCUCCAUCGUAAGGAGGAGUCUGCGGGUUCGAGUCCCGUACGGAACG [C31A C34G A42G A45U]: the yeast fitness was at most 0.5. Under GUUCCGUUGGCGUAAUGGUAACGCGUCUCCAUGCUAAGGAGCAGACUACGGGUACGAGUCCCGUAAGGAACG [C31A C33G A42C G48A U54A C66A] stands at most 0.5; under GUUCCGUUGGCGUAAUGGUAACGCGUCUCCAUCCUAAGGCGAAGAUUGCGGGUUUGAGUCCCAUACGGAACG [C31A A40C C46U C55U G63A], at most 0.5; under GUUCCGUUGGCGUAAUGGUAACGCGUCUCCAUCCUAAGGAGAAGACUGUGGGUUCGAGUCUCGUACGGAACG [C31A C49U C61U], 0.663.

In the case of GUUCCGUUGGCGUAAUGGUAACGCGUCUCCAUCCUAAGGAGAAGACUGCGGGUUCGGGUCCCGUACGAAACG [C31A A57G G68A], the yeast fitness is at most 0.5. For the variant GUUCCGUUGGCGUAAUGGUAACGCGUCUCCAUGCUAAGGAGCAGACUACGGGUACGAGUCCCGUACGGCACG [C31A C33G A42C G48A U54A A69C], the yeast fitness was at most 0.5.

As to GUUCCGUUGGCGUAAUGGUAACGCGUCUCCAUCCUACGGAGAAGACUGCGGGUUCGAGUCCCGUACAGAACG [C31A A37C G67A], the yeast fitness was at most 0.5. As to GUUCCGUUGGCGUAAUGGUAACGCGUCUCCAUCCUAAGAAGAAGAUUGCGGGUUCGAGUCCCGUACGGAACG [C31A G39A C46U], the yeast fitness is at most 0.5.

For the variant GUUCCGUUGGCGUAAUGGUAACGCGUCUCCAUCCUAAGGAGAAGAAUGCGGGUUCGAGUCCCGUACGGAACG [C31A C46A], the yeast fitness was 0.853.

In the case of GUUCCGUUGGCGUAAUGGUAACGCGUCUCCAUCCUAAGGAGAAGAGUGCGGGUUCGAGUCCCGUACGGAACG [C31A C46G], the yeast fitness was 0.852. As for GUUCCGUUGGCGUAAUGGUAACGCGUCUCCAUCCUAAGGAGAAGACUGCGGGUUCGAGUCCCGUAUGGAACG [C31A C66U], the yeast fitness came out at 0.788.

On to GUUCCGUUGGCGUAAUGGUAACGCGUCUCCAUCGUAAGGAGAAGUCUGCGGGUUCGAGUCCCGUACGGAACG [C31A C34G A45U], for which the yeast fitness was determined as 0.591. The value for GUUCCGUUGGCGUAAUGGUAACGCGUCUCCAUCCUAAGGAGAAGACUGCGGGUUCGAGUCGCGUACCGAGCG [C31A C61G G67C A70G] was at most 0.5.

GUUCCGUUGGCGUAAUGGUAACGCGUCUCCAUCCUAAGGAGAAGACUGCGGGUUCGAGUCCGAUAGGGGACG [C31A C62G G63A C66G A69G]: the yeast fitness was at most 0.5. The value for GUUCCGUUGGCGUAAUGGUAACGCGUCUCCAUCCUAAGGAGAAGAUUGCGGGUUCGAGUCCCGUACGGACCG [C31A C46U A70C] was 0.62. The value for GUUCCGUUGGCGUAAUGGUAACGCGUCUCCAUCCUAAGGAGAAGACUGCGGGUUCGAGUCCCGUCCGGAACG [C31A A65C] was 0.89; that for GUUCCGUUGGCGUAAUGGUAACGCGUCUCCAUCCUAAGGAGAAGACUGCGGGUUCGAGUCCCGUGCGGAACG [C31A A65G] was 0.732; that for GUUCCGUUGGCGUAAUGGUAACGCGUCUCCAUCCUAAGGAGAAGACUGCGGGUUCGAGUCCCGUUAGGAACG [C31A A65U C66A] was at most 0.5.

As to GUUCCGUUGGCGUAAUGGUAACGCGUCUCCAUACUAAGGAGAAGACUGCGGGUUGGUGUCCCGUAUAGAACG [C31A C33A C55G A57U C66U G67A], the yeast fitness is at most 0.5.

For GUUCCGUUGGCGUAAUGGUAACGCGUCUCCAUCCUAAGGAGAAGACUGCGGGUUCGAGUCCCGUACGGAUCG [C31A A70U], the yeast fitness came to 0.927. The value for GUUCCGUUGGCGUAAUGGUAACGCGUCUCCAUCCUAAGGAGAAGACUGCGGGUUCGAGUCCCGUACGGACCG [C31A A70C] was 0.783; that for GUUCCGUUGGCGUAAUGGUAACGCGUCUCCAUCCUAAGGAGAAGACUGCGGGUUCGAGUCCCGUACGGAGCG [C31A A70G] was 0.811. Under GUUCCGUUGGCGUAAUGGUAACGCGUCUCCAUCCUAAGGAGAAGACUGCGGGUUCGUGUCCCGUACGGUACG [C31A A57U A69U] stands at most 0.5. The value for GUUCCGUUGGCGUAAUGGUAACGCGUCUCCAUCCUAUGGAGAAGACUGCGGGUUCGAGUCCCAUACCGAACG [C31A A37U G63A G67C] was at most 0.5; that for GUUCCGUUGGCGUAAUGGUAACGCGUCUCCAUUCUAAGGACAAGACUGCGGGUUCGAGUCCCGUACCGAACG [C31A C33U G41C G67C] was at most 0.5. For the variant GUUCCGUUGGCGUAAUGGUAACGCGUCUCCAUCCUAAGAAGACGACUGCGGGAUCGAGUCCCGUAAGGAACG [C31A G39A A43C U53A C66A], the yeast fitness was at most 0.5. Take GUUCCGUUGGCGUAAUGGUAACGCGUCUCCAUCCUAAGGAGAAGACUGCGGGUUCGAGUACCGUACGGAACG [C31A C60A]: the yeast fitness came to 0.629.

For the variant GUUCCGUUGGCGUAAUGGUAACGCGUCUCCAUCCUAAGGAGCAGAGUGCGGGUUCGAGUCCCGUACAGAACG [C31A A42C C46G G67A], the yeast fitness came out at 0.625.

As to GUUCCGUUGGCGUAAUGGUAACGCGUCUCCAUCCUAAGGAGCAGACUGCGGGUUCGAGUCCCGUACGGAACG [C31A A42C], the yeast fitness amounted to 0.963.
